# Data: ChEMBL document CHEMBL3098058, “Imidazole-derived agonists for the neurotensin 1 receptor” (Bioorg Med Chem Lett, 2014)
# The source made the active and inactive calls. The rule behind the calls is not given here.
# What was measured:
# [1] = molecular target: T1, Neurotensin receptor type 1 (Homo sapiens, UniProt P30989); test: Agonist activity at NTR1 in human U2OS cells after 1 hr by beta-arrestin GFP reporter gene assay relative to NT peptide; format: cell-based
# How it was run: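 U2OS cells expressing NTR1 and a fluorescent β-arrestin reporter, imaged by high-content imaging of receptor–arrestin complex location after activation. EC50 and Emax are calculated relative to the efficacy of NT peptide at a saturating 100 nM.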
# Target sequence in this assay (P30989 whole entry): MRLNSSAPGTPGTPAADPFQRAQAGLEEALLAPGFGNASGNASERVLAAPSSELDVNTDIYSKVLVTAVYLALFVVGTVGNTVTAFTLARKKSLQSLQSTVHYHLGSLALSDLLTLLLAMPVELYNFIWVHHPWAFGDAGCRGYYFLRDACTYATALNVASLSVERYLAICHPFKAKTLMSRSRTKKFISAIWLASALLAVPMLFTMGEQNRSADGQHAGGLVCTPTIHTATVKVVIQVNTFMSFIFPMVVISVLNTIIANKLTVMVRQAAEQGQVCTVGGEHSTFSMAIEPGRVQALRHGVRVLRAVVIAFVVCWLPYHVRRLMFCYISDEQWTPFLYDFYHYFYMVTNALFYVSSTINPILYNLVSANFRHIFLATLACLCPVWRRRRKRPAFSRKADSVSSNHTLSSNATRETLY
# [2] = molecular target: T1, Neurotensin receptor type 1; test: Agonist activity at NTR1 in human U2OS cells after 1 hr by beta-arrestin GFP reporter gene assay; format: cell-based
# How it was run: (§1)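 High-content imaging in U2OS cells expressing the receptor of interest (NTR1, NTR2 or GPR35) plus a β-arrestin fluorescent reporter. The read-out is the location of the receptor–arrestin complex after receptor activation.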
# Target sequence in this assay (P30989 whole entry): as above
# [3] = molecular target: T1, Neurotensin receptor type 1; test: Ratio of EC50 for NTR1 in human U2OS cells to EC50 for NTR1 (unknown origin) expressed in CHO cells assessed as Ca2+ mobilization; format: functional, cell-based
# Target sequence in this assay (P30989 whole entry): as above
# [4] = molecular target: Mu-type opioid receptor (Homo sapiens, UniProt P35372); test: Inhibition of MOR (unknown origin)
# [5] = molecular target: Delta-type opioid receptor (Homo sapiens, UniProt P41143); test: Inhibition of DOR (unknown origin)
# [6] = Cytotoxicity in human Fa2N-4 cells after 24 hrs; format: cell-based; conditions: fa2n-4, 24 h, read-out: LC50 (the source's name)
# How it was run: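 Fa2N-4 cells are immortalized human hepatocytes. Compounds were exposed for 24 hours. Readout is the LC50 (μM).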
# [7] = Metabolic stability in mouse liver microsomes assessed as compound remaining at 1hr; format: ADME, Microsome; conditions: read-out: Stability
# How it was run: (§2)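 Compound stability in human or mouse liver homogenate/microsomes, given as % remaining at 1 hr, run in triplicate.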
# [8] = Metabolic stability in human liver microsomes assessed as compound remaining at 1 hr; format: ADME; conditions: read-out: Stability; how it was run: as §2
# [9] = Metabolic stability in human plasma assessed as compound remaining at 3 hrs; format: ADME, cell-free; conditions: read-out: Stability
# [10] = Metabolic stability in mouse plasma assessed as compound remaining at 3 hrs; format: ADME, cell-free; conditions: read-out: Stability
# [11] = Plasma protein binding in mouse at 10 uM; format: ADME, cell-free
# How it was run: (§3)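 Plasma protein binding in human or mouse plasma at 1 μM and 10 μM compound, given as % bound.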
# [12] = Plasma protein binding in human at 10 uM; format: ADME, cell-free; how it was run: as §3
# [13] = Plasma protein binding in mouse at 1 uM; format: ADME, cell-free; how it was run: as §3
# [14] = Blood brain permeability of the compound at donor and acceptor pH 7.4 by PAMPA; format: ADME
# [15] = Plasma protein binding in human at 1 uM; format: ADME, cell-free; how it was run: as §3
# [16] = molecular target: Sodium-dependent dopamine transporter (Homo sapiens, UniProt Q01959); test: Inhibition of DAT (unknown origin)
# [17] = molecular target: T1, Neurotensin receptor type 1; test: Inhibition of NTS1 receptor (unknown origin)
# Target sequence in this assay (P30989 whole entry): as above
# [18] = Permeability of the compound at donor pH 6.2 and acceptor pH 7.4 by PAMPA; format: ADME
# [19] = Permeability of the compound at donor pH 5.0 and acceptor pH 7.4 by PAMPA; format: ADME
# [20] = Aqueous solubility of the compound in pION buffer at pH 7.4; format: physicochemical
# [21] = Aqueous solubility of the compound in pION buffer at pH 6.2; format: physicochemical
# [22] = Aqueous solubility of the compound in pION buffer at pH 5.0; format: physicochemical
# [23] = molecular target: T1, Neurotensin receptor type 1; test: Agonist activity at NTR1 (unknown origin) expressed in CHO cells assessed as Ca2+ mobilization by Fluo-4 NW dye-based fluorescence assay; format: functional, cell-based
# Target sequence in this assay (P30989 whole entry): as above
# [24] = molecular target: T1, Neurotensin receptor type 1; test: Agonist activity at NTR1 (unknown origin) expressed in CHO-K1 cells coexpressing beta-arrestin/N-terminal deletion mutant of beta-galactosidase fusion protein by chemiluminescence assay; format: cell-based
# How it was run: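 DiscoveRx PathHunter format. CHO-K1 cells express NTR1 fused in frame to the small ProLink β-gal fragment, stably co-expressed with β-arrestin fused to the N-terminal-deletion β-gal enzyme acceptor. Receptor activation recruits β-arrestin, which forces fragment complementation into active β-gal. The resulting enzyme activity is read by chemiluminescence. EC50 and Emax are expressed as % of NT peptide response.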
# Target sequence in this assay (P30989 whole entry, looked up, change not shown): as the sequence (P30989 whole entry) above
# [25] = molecular target: G-protein coupled receptor 35 (Homo sapiens, UniProt Q9HC97); test: Agonist activity at GPR35 in human U2OS cells after 1 hr by beta-arrestin GFP reporter gene assay; format: cell-based; how it was run: as §1
# [26] = molecular target: Neurotensin receptor type 2 (Homo sapiens, UniProt O95665); test: Agonist activity at NTR2 in human U2OS cells after 1 hr by beta-arrestin GFP reporter gene assay; format: cell-based; how it was run: as §1
# [27] = molecular target: T1, Neurotensin receptor type 1; test: Agonist activity at NTR1 (unknown origin) at 10 uM in presence of SR142948A
# How it was run: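 NTR1 activation is driven by agonist at 10 μM after preincubation with a known NTR1 antagonist. Antagonist inhibition of this activation is reported as IC50.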
# Target sequence in this assay (P30989 whole entry): as above
# [28] = Permeability of the compound at donor and acceptor pH 7.4 by PAMPA; format: ADME
# [29] = molecular target: T1, Neurotensin receptor type 1; test: Agonist activity at NTR1 (unknown origin) expressed in CHO cells assessed as Ca2+ mobilization by Fluo-4 NW dye-based fluorescence assay relative to NT peptide; format: functional, cell-based
# [30] = molecular target: T1, Neurotensin receptor type 1; test: Agonist activity at NTR1 (unknown origin) expressed in CHO-K1 cells coexpressing coexpressing beta-arrestin/N-terminal deletion mutant of beta-galactosidase fusion protein by chemiluminescence assay relative to NT peptide; format: cell-based
# How it was run: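 PathHunter complementation in CHO-K1 cells. NTR1 is fused to the ProLink small enzyme fragment and co-expressed with a β-arrestin fusion to the N-terminal-deleted β-gal enzyme acceptor. Activation drives β-arrestin binding and β-gal fragment complementation, and enzyme activity is read by chemiluminescence.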
# Sequence of Neurotensin receptor type 2 (O95665 whole entry): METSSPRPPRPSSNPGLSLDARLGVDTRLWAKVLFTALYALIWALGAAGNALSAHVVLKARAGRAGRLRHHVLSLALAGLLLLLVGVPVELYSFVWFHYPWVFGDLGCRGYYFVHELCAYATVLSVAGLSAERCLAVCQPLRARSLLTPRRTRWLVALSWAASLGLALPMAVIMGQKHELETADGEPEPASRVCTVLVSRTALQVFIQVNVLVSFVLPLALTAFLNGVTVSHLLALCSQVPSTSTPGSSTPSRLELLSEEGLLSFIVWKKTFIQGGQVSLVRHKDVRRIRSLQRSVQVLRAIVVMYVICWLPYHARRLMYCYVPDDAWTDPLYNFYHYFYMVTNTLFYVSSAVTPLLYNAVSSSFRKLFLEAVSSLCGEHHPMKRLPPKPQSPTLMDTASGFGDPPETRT
# Sequence of G-protein coupled receptor 35 (Q9HC97 whole entry): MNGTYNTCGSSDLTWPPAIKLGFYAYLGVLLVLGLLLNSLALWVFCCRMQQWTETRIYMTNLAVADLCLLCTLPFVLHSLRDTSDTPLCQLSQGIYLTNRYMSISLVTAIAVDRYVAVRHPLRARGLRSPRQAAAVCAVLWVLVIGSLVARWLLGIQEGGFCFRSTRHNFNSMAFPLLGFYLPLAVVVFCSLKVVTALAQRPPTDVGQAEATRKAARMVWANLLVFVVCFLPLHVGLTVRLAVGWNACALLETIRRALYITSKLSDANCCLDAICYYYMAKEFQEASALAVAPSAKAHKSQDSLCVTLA
# Sequence of Sodium-dependent dopamine transporter (Q01959 whole entry): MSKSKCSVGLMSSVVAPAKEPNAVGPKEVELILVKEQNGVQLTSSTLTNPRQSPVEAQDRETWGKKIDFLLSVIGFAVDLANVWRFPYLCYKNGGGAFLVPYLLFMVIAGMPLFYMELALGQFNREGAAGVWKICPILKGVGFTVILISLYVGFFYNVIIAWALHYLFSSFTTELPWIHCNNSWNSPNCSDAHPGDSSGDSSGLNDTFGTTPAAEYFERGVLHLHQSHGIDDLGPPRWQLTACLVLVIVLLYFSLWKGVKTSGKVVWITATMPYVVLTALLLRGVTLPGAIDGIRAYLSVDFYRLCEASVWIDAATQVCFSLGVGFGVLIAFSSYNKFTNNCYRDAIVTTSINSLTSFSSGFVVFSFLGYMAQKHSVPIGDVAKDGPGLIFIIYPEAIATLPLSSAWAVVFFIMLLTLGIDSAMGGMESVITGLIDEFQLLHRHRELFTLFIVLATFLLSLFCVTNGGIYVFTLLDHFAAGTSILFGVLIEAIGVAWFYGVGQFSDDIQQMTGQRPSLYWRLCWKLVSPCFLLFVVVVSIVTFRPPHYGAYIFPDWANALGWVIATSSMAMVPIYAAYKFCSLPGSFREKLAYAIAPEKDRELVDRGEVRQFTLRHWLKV
# Sequence of Delta-type opioid receptor (P41143 whole entry): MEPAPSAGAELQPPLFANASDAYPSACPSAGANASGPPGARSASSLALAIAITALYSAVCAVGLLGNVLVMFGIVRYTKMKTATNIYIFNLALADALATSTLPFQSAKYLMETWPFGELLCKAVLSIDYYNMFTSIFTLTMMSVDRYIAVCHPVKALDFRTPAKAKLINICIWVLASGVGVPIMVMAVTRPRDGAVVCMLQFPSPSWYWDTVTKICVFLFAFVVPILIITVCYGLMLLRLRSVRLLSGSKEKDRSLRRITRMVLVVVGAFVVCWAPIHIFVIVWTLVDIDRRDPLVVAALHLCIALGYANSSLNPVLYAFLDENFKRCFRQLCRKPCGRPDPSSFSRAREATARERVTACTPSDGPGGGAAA
# Sequence of Mu-type opioid receptor (P35372 whole entry): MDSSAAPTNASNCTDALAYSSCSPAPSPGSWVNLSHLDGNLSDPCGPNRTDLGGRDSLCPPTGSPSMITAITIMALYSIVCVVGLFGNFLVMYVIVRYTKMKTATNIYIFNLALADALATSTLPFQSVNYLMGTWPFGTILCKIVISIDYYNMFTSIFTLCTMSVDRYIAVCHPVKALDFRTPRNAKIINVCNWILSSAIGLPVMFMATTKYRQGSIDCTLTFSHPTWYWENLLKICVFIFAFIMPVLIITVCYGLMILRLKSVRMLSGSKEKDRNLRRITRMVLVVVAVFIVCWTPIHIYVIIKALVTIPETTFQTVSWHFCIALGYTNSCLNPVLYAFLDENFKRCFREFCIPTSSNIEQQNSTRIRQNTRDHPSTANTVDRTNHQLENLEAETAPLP
structure (smiles),measurement,setting,value
COc1cccc(OC)c1-c1nc(C(=O)N[C@@H](CC(C)C)C(=O)O)cn1-c1ccncc1,Emax,[1],100%
same,EC50,[2],66 µM
COc1ccccc1-c1cc(C(=O)N[C@H](CC(C)C)C(=O)O)nn1-c1ccnc2cc(Cl)ccc12,Emax,[1],98%
same,EC50,[2],0.97 µM
COc1cccc(OC)c1-c1nc(C(=O)NC2(C(=O)O)C3CC4CC(C3)CC2C4)cn1-c1ccnc2cc(Cl)ccc12 (stereo not drawn),Emax,[1],100%
same,EC50,[2],46 µM
CC(C)C[C@H](NC(=O)c1cn(-c2ccnc3ccccc23)c(-c2ccccc2)n1)C(=O)O,EC50,[2],> 80 µM
COc1cccc(OC)c1-c1cc(C(=O)N[C@@H](CC(C)C)C(=O)O)nn1-c1ccnc2cc(Cl)ccc12,Ratio EC50,[3],5
same,Ki,[4],3.4 µM
same,Ki,[5],5.2 µM
same,CC50,[6],> 50 µM
same,remaining at 1 h,[7],46%
same,remaining at 1 h,[8],76%
same,remaining at 3 h,[9],88.9%
same,remaining at 3 h,[10],70.7%
same,PPB,[11],97.1%
same,PPB,[12],99.7%
same,PPB,[13],96.6%
same,permeability,[14],4.8 ×10⁻⁶ cm/s
same,PPB,[15],99.6%
same,Ki,[16],> 10 µM
same,Ki,[17],3.3 µM
same,permeability,[18],725 ×10⁻⁶ cm/s
same,permeability,[19],1270 ×10⁻⁶ cm/s
same,solubility,[20],> 296 µM
same,solubility,[21],> 296 µM
same,solubility,[22],113 µM
same,EC50,[23],< 156 nM
same,EC50,[24],> 33 µM
same,EC50,[25],> 40 µM
same,EC50,[26],> 80 µM
same,Emax,[1],100%
COc1cccc(OC)c1-c1nc(C(=O)N[C@@H](CC(C)C)C(=O)O)cn1-c1ccnc2cc(Cl)ccc12,Ratio EC50,[3],5
same,Activity,[27],inactive
same,CC50,[6],> 50 µM
same,remaining at 1 h,[7],59%
same,remaining at 1 h,[8],100%
same,remaining at 3 h,[9],100%
same,remaining at 3 h,[10],100%
same,PPB,[11],91.4%
same,PPB,[12],98.7%
same,PPB,[13],92.2%
same,permeability,[14],1.2 ×10⁻⁶ cm/s
same,PPB,[15],98.7%
same,Ki,[16],> 10 µM
same,Ki,[17],10 µM
same,permeability,[28],6 ×10⁻⁶ cm/s
same,permeability,[18],17 ×10⁻⁶ cm/s
same,permeability,[19],363 ×10⁻⁶ cm/s
same,solubility,[20],> 99 µM
same,solubility,[21],> 99 µM
same,solubility,[22],> 99 µM
same,Emax,[29],93%
same,EC50,[23],298 nM
same,Emax,[30],100%
same,EC50,[24],6.1 µM
same,EC50,[25],> 40 µM
same,EC50,[26],> 80 µM
same,Emax,[1],79%
same,EC50,[2],2 µM
CC(C)C[C@H](NC(=O)c1cn(-c2ccnc3cc(Cl)ccc23)c(-c2ccccc2)n1)C(=O)O,Emax,[1],100%
same,EC50,[2],72 µM
COc1ccccc1-c1nc(C(=O)N[C@@H](CC(C)C)C(=O)O)cn1-c1ccnc2cc(Cl)ccc12,Emax,[1],100%
same,EC50,[2],56 µM
Cc1cccc(C)c1-c1nc(C(=O)N[C@@H](CC(C)C)C(=O)O)cn1-c1ccnc2cc(Cl)ccc12,Emax,[1],78%
same,EC50,[2],9.2 µM
CC(C)C[C@H](NC(=O)c1cn(-c2ccncc2)c(-c2ccccc2)n1)C(=O)O,EC50,[2],> 80 µM
COc1cccc(OC)c1-c1cc(C(=O)NC2(C(=O)O)C3CC4CC(C3)CC2C4)nn1-c1ccnc2cc(Cl)ccc12 (stereo not drawn) [REMINERTANT],Emax,[1],100%
same,EC50,[2],31 µM
COc1cccc(OC)c1-c1nc(C(=O)N[C@@H](CC(C)C)C(=O)O)cn1-c1ccc(C)cc1,EC50,[2],> 80 µM
COc1ccccc1-c1nc(C(=O)N[C@@H](CC(C)C)C(=O)O)cn1-c1ccnc2ccccc12,EC50,[2],> 80 µM
COc1ccc(-c2nc(C(=O)N[C@@H](CC(C)C)C(=O)O)cn2-c2ccnc3cc(Cl)ccc23)c(OC)c1,EC50,[2],> 80 µM
CC(C)C[C@H](NC(=O)c1cn(-c2ccnc3cc(Cl)ccc23)c(-c2c(Cl)cccc2Cl)n1)C(=O)O,Emax,[1],80%
same,EC50,[2],5.2 µM
COc1cccc(OC)c1-c1nc(C(=O)N[C@@H](CC(C)C)C(=O)O)cn1-c1ccnc2ccccc12,Emax,[1],59%
same,EC50,[2],3.8 µM
COc1cccc(OC)c1-c1cc(C(=O)NC2(C(=O)O)C3CC4CC(C3)CC2C4)nn1-c1ccc(C(=O)N(C)CCCN(C)C)cc1C(C)C (stereo not drawn),EC50,[2],> 80 µM
COc1cccc(OC)c1-c1nc(C(=O)N[C@H](CC(C)C)C(=O)O)cn1-c1ccnc2cc(Cl)ccc12,Emax,[1],50%
same,EC50,[2],9.4 µM
COc1ccccc1-c1nc(C(=O)N[C@@H](CC(C)C)C(=O)O)cn1-c1ccncc1,EC50,[2],> 80 µM
COc1cccc(OC)c1-c1nc(C(=O)N[C@@H](CC(C)C)C(=O)O)cn1-c1cccc2ccccc12,CC50,[6],> 50 µM
same,remaining at 1 h,[7],76%
same,remaining at 1 h,[8],100%
same,remaining at 3 h,[9],76%
same,remaining at 3 h,[10],76%
same,PPB,[11],95.4%
same,PPB,[12],98%
same,PPB,[13],96.4%
same,permeability,[14],1.1 ×10⁻⁶ cm/s
same,PPB,[15],97.9%
same,permeability,[28],12 ×10⁻⁶ cm/s
same,permeability,[18],145 ×10⁻⁶ cm/s
same,permeability,[19],953 ×10⁻⁶ cm/s
same,solubility,[20],> 297 µM
same,solubility,[21],> 297 µM
same,solubility,[22],247 µM
same,Emax,[1],93%
same,EC50,[2],2.3 µM
